According to ChEMBL document CHEMBL1250501, “Anti-tubercular agents. Part 5: synthesis and biological evaluation of benzothiadiazine 1,1-dioxide based congeners” (Eur J Med Chem, 2010):
Converted amounts (≈) assume the structure as drawn.

What was measured:
[1] = Cytotoxicity against mouse AML-12 cells assessed as cell viability at 2 ug/ml after 24 hrs by MTT assay; type: cell-based; conditions: read-out: Activity
How it was run: (§1)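 AML-12 hepatocytes in 96-well format, in DMEM with 10% FCS. Exposed to test material at 2–100 µg/mL for 24 h at 37 °C in CO₂. MTT then added for 3 h and formazan formation read. Percentage cytotoxicity calculated relative to untreated cells.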

[2] = Cytotoxicity against mouse AML-12 cells assessed as cell viability at 5 ug/ml after 24 hrs by MTT assay; type: cell-based; conditions: read-out: Activity; how it was run: as §1
[3] = Cytotoxicity against mouse AML-12 cells assessed as cell viability at 10 ug/ml after 24 hrs by MTT assay; type: cell-based; conditions: read-out: Activity; how it was run: as §1
[4] = Cytotoxicity against mouse AML-12 cells assessed as cell viability at 25 ug/ml after 24 hrs by MTT assay; type: cell-based; conditions: read-out: Activity; how it was run: as §1
[5] = Cytotoxicity against mouse AML-12 cells assessed as cell viability at 50 ug/ml after 24 hrs by MTT assay; type: cell-based; conditions: read-out: Activity; how it was run: as §1
[6] = Cytotoxicity against mouse AML-12 cells assessed as cell viability at 100 ug/ml after 24 hrs by MTT assay; type: cell-based; conditions: read-out: Activity; how it was run: as §1
[7] = system: Mycobacterium tuberculosis; assay: Antimycobacterial activity against Mycobacterium tuberculosis H37Rv infected in BALB/c mouse lung assessed as reduction of bacterial load at 25 mg/kg, po administered 1 week after infection measured after 4 weeks; type: functional
How it was run: (§2)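 Female BALB/c mice, 6 weeks old, 20–22 g, acclimatised one week. Infected intranasally with about 1.5 × 10⁶ CFU of H37Rv grown 10 days in 7H9/ADC. Treatment began 1 week post-infection, given orally in 50% PEG in water, for 4 weeks. Lungs and spleens homogenised in saline with 0.05% Tween 80. Duplicate 10-fold dilutions plated on 7H10/OADC, 37 °C, 5% CO₂, 4–6 weeks. Result expressed as log₁₀ CFU per organ versus untreated controls.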

[8] = system: Mycobacterium tuberculosis; assay: Antimycobacterial activity against Mycobacterium tuberculosis H37Rv infected in BALB/c mouse spleen assessed as reduction of bacterial load at 25 mg/kg, po administered 1 week after infection measured after 4 weeks; type: functional; how it was run: as §2
[9] = system: Mycobacterium tuberculosis; assay: Antimycobacterial activity against Mycobacterium tuberculosis H37Rv after 3 to 4 weeks by broth microdilution assay; type: functional
How it was run: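 MIC by broth microdilution on compounds active in a single-concentration primary screen. Plates incubated 3–4 weeks at 37 °C in a CO₂ incubator. Wells read visually for absence of growth turbidity.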

[10] = system: Mycobacterium tuberculosis; assay: Antimycobacterial activity against Mycobacterium tuberculosis H37Rv infected in BALB/c mouse lung assessed as reduction of bacterial load at 10 mg/kg, po administered 1 week after infection measured after 4 weeks; type: functional; how it was run: as §2

Row | Structure (SMILES) | viability at 24 h, 2 ug/ml [1] [%] | viability at 24 h, 5 ug/ml [2] [%] | viability at 24 h, 10 ug/ml [3] [%] | viability at 24 h, 25 ug/ml [4] [%] | viability at 24 h, 50 ug/ml [5] [%] | viability at 24 h, 100 ug/ml [6] [%] | log10cfu [7] | log10cfu [8] | MIC [9] [µg/mL] | log10cfu [10]
1 | O=[N+]([O-])c1ccc(/C=N/NC2=NS(=O)(=O)c3ccccc3N2c2ccccc2)o1 | 2.4 | 9 | 9.1 | 8.5 | 8.7 | 14.9 | 4.8 | 2 |  | 
2 | CO[C@H]1/C=C/O[C@@]2(C)Oc3c(C)c(O)c4c(O)c(c(/C=N/N5CCN(C)CC5)c(O)c4c3C2=O)NC(=O)/C(C)=C\C=C\[C@H](C)[C@H](O)[C@@H](C)[C@@H](O)[C@@H](C)[C@H](OC(C)=O)[C@@H]1C [RIFAMPIN] |  |  |  |  |  |  |  |  | 0.25 (≈ 0.304 µM) | 3.8
